Results from ChEMBL document CHEMBL3286371, “wALADin benzimidazoles differentially modulate the function of porphobilinogen synthase orthologs” (J Med Chem, 2014).
Calls of active or inactive are those of the source. The rule behind the calls is not given here.

Key:
[1] = target: Delta-aminolevulinic acid dehydratase (Pseudomonas aeruginosa (strain ATCC 15692 / PAO1 / 1C / PRS 101 / LMG12228)) (UniProt Q59643); test: Stimulation of Pseudomonas aeruginosa PAO1 recombinant PBGS using 5-ALA as substrate at 10 to 1000 uM at pH 8 in presence of MgCl2 and KCl
[2] = target: Delta-aminolevulinic acid dehydratase (Pseudomonas aeruginosa (strain ATCC 15692 / PAO1 / 1C / PRS 101 / LMG12228)) (UniProt Q59643); test: Inhibition of Pseudomonas aeruginosa PAO1 recombinant PBGS using 0.2 mM 5-ALA as substrate at 50 to 200 uM at low pH by buffer scan assay
[3] = target: T1, Delta-aminolevulinic acid dehydratase, chloroplastic (Pisum sativum) (UniProt P30124); test: Inhibition of Pisum sativum PBGS using 10 mM 5-ALA as substrate assessed as decrease in enzyme activity at 6.25 to 100 uM in presence of MgCl2; conditions: Lathyrus oleraceus
T1 sequence (whole entry): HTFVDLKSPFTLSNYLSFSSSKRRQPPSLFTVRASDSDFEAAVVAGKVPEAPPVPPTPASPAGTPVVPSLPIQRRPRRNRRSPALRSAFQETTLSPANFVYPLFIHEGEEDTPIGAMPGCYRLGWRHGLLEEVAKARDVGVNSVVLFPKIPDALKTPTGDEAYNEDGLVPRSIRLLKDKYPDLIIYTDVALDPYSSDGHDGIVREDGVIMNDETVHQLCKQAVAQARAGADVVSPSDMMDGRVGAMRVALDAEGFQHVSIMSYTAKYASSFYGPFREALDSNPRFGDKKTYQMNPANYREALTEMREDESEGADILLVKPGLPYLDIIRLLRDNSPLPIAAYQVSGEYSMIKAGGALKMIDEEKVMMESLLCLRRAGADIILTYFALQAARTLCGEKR

[4] = target: T2, Delta-aminolevulinic acid dehydratase (Wolbachia sp. subsp. Brugia malayi (strain TRS), UniProt Q5GSR3); test: Inhibition of C-terminal His-tagged Wolbachia PBGS using 5-ALA as substrate
T2 sequence (Q5GSR3 whole entry): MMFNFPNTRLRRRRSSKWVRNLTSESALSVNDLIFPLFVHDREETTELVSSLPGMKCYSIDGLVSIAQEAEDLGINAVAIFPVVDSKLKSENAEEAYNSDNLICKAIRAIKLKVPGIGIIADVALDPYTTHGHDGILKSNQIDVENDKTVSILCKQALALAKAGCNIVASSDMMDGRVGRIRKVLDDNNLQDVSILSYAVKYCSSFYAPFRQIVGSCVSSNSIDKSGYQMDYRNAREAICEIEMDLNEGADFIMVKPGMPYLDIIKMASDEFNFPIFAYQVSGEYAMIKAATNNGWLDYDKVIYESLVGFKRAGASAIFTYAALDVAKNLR

[5] = target: Delta-aminolevulinic acid dehydratase (Pseudomonas aeruginosa (strain ATCC 15692 / PAO1 / 1C / PRS 101 / LMG12228)) (UniProt Q59643); test: Inhibition of Pseudomonas aeruginosa PAO1 recombinant PBGS assessed as inhibition of octamer-inducing effect of K+ by nondenaturing PAGE analysis
Summary of the method: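 PaPBGS (3 μg) preincubated 20 min at 37 °C in assay buffer with 1 mM Mg2+, 100 mM K+ and wALADin1, no 5-ALA. Run on 7.5% nondenaturing PAGE at 4 °C for 15–20 h. Coomassie for oligomer state; in-gel activity with 500 μM 5-ALA stained with Ehrlich's reagent.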

[6] = target: Delta-aminolevulinic acid dehydratase (Pseudomonas aeruginosa (strain ATCC 15692 / PAO1 / 1C / PRS 101 / LMG12228)) (UniProt Q59643); test: Inhibition of Pseudomonas aeruginosa PAO1 recombinant PBGS using low 5-ALA level as substrate at 50 to 200 uM by buffer scan assay
[7] = target: Delta-aminolevulinic acid dehydratase (Pseudomonas aeruginosa (strain ATCC 15692 / PAO1 / 1C / PRS 101 / LMG12228)) (UniProt Q59643); test: Stimulation of Pseudomonas aeruginosa PAO1 recombinant PBGS using 5 mM 5-ALA as substrate assessed as increase in Vmax at 10 to 10000 uM at pH 8 by buffer scan assay in presence of MgCl2
Summary of the method: (§1)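 Mg2+ or substrate response curves recorded with and without wALADin1; VMAX, KM and Mg2+ affinity derived from the fits.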

[8] = target: Delta-aminolevulinic acid dehydratase (Pseudomonas aeruginosa (strain ATCC 15692 / PAO1 / 1C / PRS 101 / LMG12228)) (UniProt Q59643); test: Stimulation of Pseudomonas aeruginosa PAO1 recombinant PBGS using 5 mM 5-ALA as substrate assessed as increase in Vmax at 50 to 200 uM at pH 8 by Michaelis-Menten plot analysis in presence of MgCl2; summary of the method: as §1
[9] = target: Delta-aminolevulinic acid dehydratase (Yersinia enterocolitica W22703) (UniProt F4MUJ9); test: Inhibition of Yersinia enterocolitica recombinant PBGS expressed in Escherichia coli using 5-ALA as substrate at 50 to 200 uM at pH 7 to 8.5 by buffer scan assay in presence of KCl
[10] = target: T3, Delta-aminolevulinic acid dehydratase (Escherichia coli (strain K12), UniProt P0ACB2); test: Stimulation of Escherichia coli recombinant PBGS using 5-ALA as substrate
T3 sequence (P0ACB2 whole entry): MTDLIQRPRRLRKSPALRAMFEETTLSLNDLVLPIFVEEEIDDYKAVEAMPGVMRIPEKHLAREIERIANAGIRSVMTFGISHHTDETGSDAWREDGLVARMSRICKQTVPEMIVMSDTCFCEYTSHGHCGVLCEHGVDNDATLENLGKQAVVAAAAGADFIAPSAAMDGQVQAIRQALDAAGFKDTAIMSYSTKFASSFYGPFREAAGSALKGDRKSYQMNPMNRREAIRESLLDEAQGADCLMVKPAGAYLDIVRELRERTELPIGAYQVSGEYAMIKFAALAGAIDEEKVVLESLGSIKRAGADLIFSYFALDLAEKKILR
Summary of the method: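 E. coli PBGS at 200 nM subunit in 100 mM BTP-HCl pH 8.1 with 1 mM MgCl2, 10 μM ZnCl2, 5 mM DTT and 0.2 mM 5-ALA, 10 min at 36 °C. Porphobilinogen detected with Ehrlich's reagent. Activity normalized to control with 6.7% DMSO set at 100%. EC50 by log(agonist) vs response variable-slope fit.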

[11] = target: T4, Delta-aminolevulinic acid dehydratase (Wolbachia sp. subsp. Brugia malayi (strain TRS)) (UniProt Q5GSR3); conditions: 25 to 2500 uM
T4 sequence (whole entry): T2 sequence (Q5GSR3 whole entry)

Toxoplasma gondii = test: Stimulation of Toxoplasma gondii recombinant PBGS using 5-ALA as substrate relative to control
Summary of the method: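 Recombinant T. gondii PBGS (hemB in pET-21b, expressed in BL21 E. coli) at 250 nM subunit in 100 mM Tris-HCl pH 8.0, 1 mM MgCl2, 5 mM DTT, with 200 μM 5-ALA, 20 min at 36 °C. Porphobilinogen was read with Ehrlich's reagent, and turnover was kept at or below 30%.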

[12] = target: T4, Delta-aminolevulinic acid dehydratase (Wolbachia sp. subsp. Brugia malayi (strain TRS)); conditions: 25 to 2500 uM; remark: listed apart in the source
[13] = target: Delta-aminolevulinic acid dehydratase (Pseudomonas aeruginosa (strain ATCC 15692 / PAO1 / 1C / PRS 101 / LMG12228)) (UniProt Q59643); test: Binding affinity to Pseudomonas aeruginosa PAO1 recombinant PBGS at 100 to 500 uM by thermal shift assay
[14] = target: Delta-aminolevulinic acid dehydratase (Pseudomonas aeruginosa (strain ATCC 15692 / PAO1 / 1C / PRS 101 / LMG12228)) (UniProt Q59643); test: Inhibition of Pseudomonas aeruginosa PAO1 recombinant PBGS using 0.2 mM 5-ALA as substrate at 50 to 200 uM at pH 7.5 in presence of KCl by buffer scan assay
[15] = target: Delta-aminolevulinic acid dehydratase (Pseudomonas aeruginosa (strain ATCC 15692 / PAO1 / 1C / PRS 101 / LMG12228)) (UniProt Q59643); test: Binding affinity to Pseudomonas aeruginosa PAO1 recombinant PBGS at 100 to 500 uM by thermal shift assay in presence of KCl
[16] = target: Delta-aminolevulinic acid dehydratase (Pseudomonas aeruginosa (strain ATCC 15692 / PAO1 / 1C / PRS 101 / LMG12228)) (UniProt Q59643); test: Stimulation of Pseudomonas aeruginosa PAO1 recombinant PBGS

Sequence of Delta-aminolevulinic acid dehydratase (Pseudomonas aeruginosa (strain ATCC 15692 / PAO1 / 1C / PRS 101 / LMG12228)) (Q59643 whole entry): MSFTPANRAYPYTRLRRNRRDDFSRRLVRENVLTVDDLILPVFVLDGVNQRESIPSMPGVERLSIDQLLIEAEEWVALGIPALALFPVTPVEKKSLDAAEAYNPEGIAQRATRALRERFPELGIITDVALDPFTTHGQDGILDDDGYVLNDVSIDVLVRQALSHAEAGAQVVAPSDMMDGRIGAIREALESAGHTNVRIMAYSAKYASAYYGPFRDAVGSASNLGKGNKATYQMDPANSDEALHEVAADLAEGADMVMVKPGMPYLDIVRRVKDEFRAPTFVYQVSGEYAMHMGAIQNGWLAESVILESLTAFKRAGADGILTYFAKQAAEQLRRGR
Sequence of Delta-aminolevulinic acid dehydratase (Yersinia enterocolitica W22703) (F4MUJ9 as listed by the source): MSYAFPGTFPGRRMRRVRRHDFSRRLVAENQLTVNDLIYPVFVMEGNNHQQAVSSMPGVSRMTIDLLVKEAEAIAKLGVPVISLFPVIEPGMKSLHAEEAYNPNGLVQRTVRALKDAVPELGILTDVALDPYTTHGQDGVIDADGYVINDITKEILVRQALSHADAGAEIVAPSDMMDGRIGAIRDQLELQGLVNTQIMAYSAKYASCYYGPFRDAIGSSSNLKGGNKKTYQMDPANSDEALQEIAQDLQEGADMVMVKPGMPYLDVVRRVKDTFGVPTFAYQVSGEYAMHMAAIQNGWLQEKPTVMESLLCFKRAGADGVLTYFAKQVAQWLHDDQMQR

O=C(O)c1ccc2c(c1)nc(CCNC(=O)c1cccs1)n2Cc1cccc(C(F)(F)F)c1
Activity [1]: Active
inhibition [2]: Active
inhibition [3]: Active
IC50 [4]: 11.1 µM
inhibition [5]: Dose-dependent effect
inhibition [6]: Active
Activity [7]: Active
Activity [8]: Active
inhibition [9]: Active
EC50 [10]: 60 µM
inhibition [11]: inactive
Smax (Toxoplasma gondii): 128%
inhibition [12]: Active
Activity [13]: Active
inhibition [14]: Active
Activity [15]: Active
Activity [16]: 20%
